Measured values reported in ChEMBL document CHEMBL5058577, “EUbOPEN Chemogenomics Library 2 (Multiplex)” (2022).

Tested on: HEK-293T
Test: Multiplex assay against HEK293T
Format: toxicity, cell-based
Conditions: human
Summary of the method: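 On a CQ1 microscope at 37°C and 5% CO2, live cells were imaged after compound addition. They had been stained at seeding with Hoechst33342, BioTracker Green Microtubule Cytoskeleton Dye, MitoTracker Red and Annexin V Alexa Fluor 680. CellPathfinder machine-learning gating assigned cells to Hoechst high-intensity objects or normal cells, normal cells to healthy, pyknosed or fragmented nuclei, and pyknosed cells to mitotic or apoptotic. Tubulin, mitochondrial-mass and membrane-permeability phenotypes are per cents of healthy-nucleus cells.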

[1] = 12 h, 1 µM, compound concentration 1 uM, replicate 1
[2] = 12 h, 1 µM, compound concentration 1 uM, replicate 2
[3] = 12 h, 10 µM, compound concentration 10 uM, replicate 1
[4] = 12 h, 10 µM, compound concentration 10 uM, replicate 2
[5] = 24 h, 1 µM, compound concentration 1 uM, replicate 1
[6] = 24 h, 1 µM, compound concentration 1 uM, replicate 2
[7] = 24 h, 10 µM, compound concentration 10 uM, replicate 1
[8] = 24 h, 10 µM, compound concentration 10 uM, replicate 2
[9] = 48 h, 1 µM, compound concentration 1 uM, replicate 1
[10] = 48 h, 1 µM, compound concentration 1 uM, replicate 2
[11] = 48 h, 10 µM, compound concentration 10 uM, replicate 1
[12] = 48 h, 10 µM, compound concentration 10 uM, replicate 2

SMILES: C[C@H]1[C@H]2CC[C@H]3[C@@H]4CC=C5C[C@@H](N(C)C)CC[C@]5(C)[C@H]4CC[C@]23CN1C [CONESSINE]
- Population Apoptotic (%) [1]: 35%
- Population Fragmented Nuclei (%) [1]: 5%
- Population Healthy Nuclei (%) [1]: 78%
- Population Hoechst High Intensity Objects (%) [1]: 6%
- Population Membrane Permeable-Phenotype (%) [1]: 0%
- Population Mitochondria Different-Phenotype (%) [1]: 39%
- Population Mitotic Cells (%) [1]: 65%
- Population Normal (%) [1]: 93%
- Population Pyknosed Nuclei (%) [1]: 16%
- Population Tubulin-Different-Phenotype (%) [1]: 26%
- Total Cell Count [1]: 400
- Population Apoptotic (%) [2]: 48%
- Population Fragmented Nuclei (%) [2]: 4%
- Population Healthy Nuclei (%) [2]: 85%
- Population Hoechst High Intensity Objects (%) [2]: 8%
- Population Mitochondria Different-Phenotype (%) [2]: 58%
- Population Mitotic Cells (%) [2]: 51%
- Population Normal (%) [2]: 91%
- Population Pyknosed Nuclei (%) [2]: 10%
- Population Tubulin-Different-Phenotype (%) [2]: 22%
- Total Cell Count [2]: 356
- Population Apoptotic (%) [3]: 35%
- Population Fragmented Nuclei (%) [3]: 6%
- Population Healthy Nuclei (%) [3]: 77%
- Population Hoechst High Intensity Objects (%) [3]: 6%
- Population Membrane Permeable-Phenotype (%) [3]: 1%
- Population Mitochondria Different-Phenotype (%) [3]: 56%
- Population Mitotic Cells (%) [3]: 65%
- Population Normal (%) [3]: 93%
- Population Pyknosed Nuclei (%) [3]: 15%
- Population Tubulin-Different-Phenotype (%) [3]: 38%
- Total Cell Count [3]: 419
- Population Apoptotic (%) [4]: 59%
- Population Fragmented Nuclei (%) [4]: 7%
- Population Healthy Nuclei (%) [4]: 78%
- Population Hoechst High Intensity Objects (%) [4]: 9%
- Population Membrane Permeable-Phenotype (%) [4]: 0%
- Population Mitochondria Different-Phenotype (%) [4]: 62%
- Population Mitotic Cells (%) [4]: 40%
- Population Normal (%) [4]: 90%
- Population Pyknosed Nuclei (%) [4]: 14%
- Population Tubulin-Different-Phenotype (%) [4]: 30%
- Total Cell Count [4]: 384
- Population Apoptotic (%) [5]: 26%
- Population Fragmented Nuclei (%) [5]: 9%
- Population Healthy Nuclei (%) [5]: 80%
- Population Hoechst High Intensity Objects (%) [5]: 5%
- Population Membrane Permeable-Phenotype (%) [5]: 1%
- Population Mitochondria Different-Phenotype (%) [5]: 22%
- Population Mitotic Cells (%) [5]: 73%
- Population Normal (%) [5]: 94%
- Population Pyknosed Nuclei (%) [5]: 10%
- Population Tubulin-Different-Phenotype (%) [5]: 17%
- Total Cell Count [5]: 514
- Population Apoptotic (%) [6]: 25%
- Population Fragmented Nuclei (%) [6]: 8%
- Population Healthy Nuclei (%) [6]: 81%
- Population Hoechst High Intensity Objects (%) [6]: 4%
- Population Membrane Permeable-Phenotype (%) [6]: 0%
- Population Mitochondria Different-Phenotype (%) [6]: 34%
- Population Mitotic Cells (%) [6]: 75%
- Population Normal (%) [6]: 95%
- Population Tubulin-Different-Phenotype (%) [6]: 16%
- Total Cell Count [6]: 484
- Population Apoptotic (%) [7]: 27%
- Population Fragmented Nuclei (%) [7]: 9%
- Population Healthy Nuclei (%) [7]: 79%
- Population Hoechst High Intensity Objects (%) [7]: 6%
- Population Membrane Permeable-Phenotype (%) [7]: 1%
- Population Mitochondria Different-Phenotype (%) [7]: 38%
- Population Mitotic Cells (%) [7]: 72%
- Population Normal (%) [7]: 93%
- Population Pyknosed Nuclei (%) [7]: 11%
- Population Tubulin-Different-Phenotype (%) [7]: 28%
- Total Cell Count [7]: 572
- Population Apoptotic (%) [8]: 47%
- Population Healthy Nuclei (%) [8]: 82%
- Population Hoechst High Intensity Objects (%) [8]: 9%
- Population Membrane Permeable-Phenotype (%) [8]: 0%
- Population Mitochondria Different-Phenotype (%) [8]: 43%
- Population Mitotic Cells (%) [8]: 52%
- Population Normal (%) [8]: 90%
- Population Pyknosed Nuclei (%) [8]: 7%
- Population Tubulin-Different-Phenotype (%) [8]: 24%
- Total Cell Count [8]: 474
- Population Apoptotic (%) [9]: 30%
- Population Fragmented Nuclei (%) [9]: 9%
- Population Healthy Nuclei (%) [9]: 82%
- Population Hoechst High Intensity Objects (%) [9]: 2%
- Population Membrane Permeable-Phenotype (%) [9]: 1%
- Population Mitochondria Different-Phenotype (%) [9]: 18%
- Population Mitotic Cells (%) [9]: 69%
- Population Normal (%) [9]: 97%
- Population Pyknosed Nuclei (%) [9]: 7%
- Population Tubulin-Different-Phenotype (%) [9]: 12%
- Total Cell Count [9]: 735
- Population Apoptotic (%) [10]: 36%
- Population Fragmented Nuclei (%) [10]: 10%
- Population Healthy Nuclei (%) [10]: 83%
- Population Hoechst High Intensity Objects (%) [10]: 4%
- Population Mitochondria Different-Phenotype (%) [10]: 20%
- Population Mitotic Cells (%) [10]: 63%
- Population Normal (%) [10]: 95%
- Population Pyknosed Nuclei (%) [10]: 5%
- Population Tubulin-Different-Phenotype (%) [10]: 11%
- Total Cell Count [10]: 630
- Population Apoptotic (%) [11]: 27%
- Population Fragmented Nuclei (%) [11]: 14%
- Population Healthy Nuclei (%) [11]: 78%
- Population Hoechst High Intensity Objects (%) [11]: 4%
- Population Membrane Permeable-Phenotype (%) [11]: 1%
- Population Mitochondria Different-Phenotype (%) [11]: 23%
- Population Mitotic Cells (%) [11]: 72%
- Population Normal (%) [11]: 95%
- Population Pyknosed Nuclei (%) [11]: 6%
- Population Tubulin-Different-Phenotype (%) [11]: 15%
- Total Cell Count [11]: 767
- Population Apoptotic (%) [12]: 36%
- Population Fragmented Nuclei (%) [12]: 10%
- Population Healthy Nuclei (%) [12]: 81%
- Population Hoechst High Intensity Objects (%) [12]: 5%
- Population Membrane Permeable-Phenotype (%) [12]: 0%
- Population Mitochondria Different-Phenotype (%) [12]: 32%
- Population Mitotic Cells (%) [12]: 63%
- Population Normal (%) [12]: 94%
- Population Pyknosed Nuclei (%) [12]: 7%
- Population Tubulin-Different-Phenotype (%) [12]: 17%
- Total Cell Count [12]: 618
